p47phox inh: p47phox (human) inhibition | P14598 | p47phox/p22phox peptide binding, fluorescence polarization, 2 h | inhibition, % at 24.7 µM | actives 0.53% (n = 220,000) | AID 1274
RBBP9 inh: human RBBP9 hydrolase inhibition. O75884. recombinant RBBP9, FP-Rh probe fluorescence polarization. inhibition, % at 7.94 µM. actives 0.2% (n = 220,000). AID 1515;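 active = inhibition above the campaign mean of all tested compounds plus 3 SD, cut at about 14% in these data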
Target sequence (O75884 whole entry, looked up): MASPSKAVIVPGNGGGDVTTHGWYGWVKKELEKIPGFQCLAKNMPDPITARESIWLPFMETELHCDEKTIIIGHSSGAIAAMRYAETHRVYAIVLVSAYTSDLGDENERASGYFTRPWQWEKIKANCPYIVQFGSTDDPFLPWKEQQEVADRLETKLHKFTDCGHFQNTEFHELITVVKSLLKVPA
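Test system: recombinant human RBBP9. Quantity: 2.5 µM RBBP9 dispensing solution, before mixing. Detection: FP readout at 525/598 nm. Reagent: Serine-hydrolase probe FP-Rh, 375 nM pre-mixing. Measure: % inhibition. Control set: DMSO-treated enzyme wells and wells lacking RBBP9. Buffer or medium: Tris-NaCl-Pluronic buffer, pH 8.0. Times: preincubation 30 min plus labeling 45 min at 25 °C.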
eIF4E-4G inh: eIF4E/eIF4G interaction inhibition in translation initiation. P63073+Q04637. TR-FRET eIF4E-eIF4GI(517-606) binding, 2 h. inhibition, % at 21.7 µM. actives 0.37% (n = 220,000)
WT yeast gro inh: growth inhibition of WT yeast, mitochondrial fusion screen. mitochondrial fusion phenotypic screen, WT strain. inhibition, % at 10 µM. actives 2.1% (n = 190,000). AID 1362; in the data active = inhibition above about 58%; tested in S. cerevisiae
EBV gp42 block: blocks Epstein-Barr virus glycoprotein 42 binding. Q1HVG2. Fluorescence polarization binding assay, mP read-out. inhibition, % (tested at 21.74 µM). actives 0.42% (n = 220,000). AID 1085; in the data active = inhibition above about 50%
Target sequence (Q1HVG2 whole entry, looked up): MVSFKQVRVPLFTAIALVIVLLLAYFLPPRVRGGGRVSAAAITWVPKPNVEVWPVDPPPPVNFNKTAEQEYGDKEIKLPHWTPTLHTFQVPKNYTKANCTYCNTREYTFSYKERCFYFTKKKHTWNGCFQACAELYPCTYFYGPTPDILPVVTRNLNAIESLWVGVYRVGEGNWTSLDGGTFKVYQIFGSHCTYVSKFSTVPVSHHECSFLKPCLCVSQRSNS
14-3-3 Bad PPI: disrupts binding of bovine 14-3-3 zeta to phospho-Bad peptide; TR-FRET 14-3-3zeta/Dy647-pBad peptide displacement, 1 h; inhibition, % at 21.7 µM; actives 0.71% (n = 220,000);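 active = inhibition above about 70%, limit read from the data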
Target sequence (P63103 whole entry, looked up): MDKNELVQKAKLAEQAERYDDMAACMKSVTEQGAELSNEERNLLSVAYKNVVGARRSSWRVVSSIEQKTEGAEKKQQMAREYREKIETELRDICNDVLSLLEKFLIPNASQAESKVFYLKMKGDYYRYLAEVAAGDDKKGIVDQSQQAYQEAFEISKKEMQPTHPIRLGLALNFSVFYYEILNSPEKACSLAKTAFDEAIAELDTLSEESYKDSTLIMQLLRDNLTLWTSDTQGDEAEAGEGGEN
Of the large screens only hits and unclear results are named; the others gave an inactive call; ! = not active in a repeat; [ ] = remark or other dose. Hits are enriched below; roughly 3.7% of the tested compounds scored in any of these assays.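 Rule for the calls, unless noted: active = inhibition above about 30% (limit read from the data); inactive = the rest.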

CC1CC(C)CN(S(=O)(=O)N2CCC(C(=O)NCCC3=CCCCC3)CC2)C1 (stereo not drawn)	none
CC1=[N+](C)c2ccc3ccccc3c2C1(C)C	WT yeast gro inh 79.2
CC(CN1CCN(C)CC1)OC(=O)c1ccc(F)cc1 (stereo not drawn)	14-3-3 Bad PPI 90.8
CC(C)(C)c1ccc(C(=O)N/N=C2\C3CN4CCN(C3)CC2(c2ccccc2)C4)cc1	WT yeast gro inh 97.8
COCCn1c(C)cc(C2=NNC(=NC3CC3)SC2)c1C	none
CCc1ccc(C(=O)CN2CCSC2=N)cc1	none
COCCN1CCC(CNCc2cn(-c3cc(C)ccc3C)nc2-c2ccccc2)C1 (stereo not drawn)	none
Cc1cc(C)c2nc(/N=C(\N)NC(=O)c3ccccc3)nc(C)c2c1	none (no result: WT yeast gro inh)
Cc1ccc(Cn2nc3c(cc2=O)CCc2ccccc2-3)cc1	WT yeast gro inh 74
Cc1ccc(/C=c2\sc3nc(-c4cccnc4)nn3c2=O)cc1	EBV gp42 block 86
CC(C)c1ccc(CNC(=O)CSCC(=O)Nc2ccc3ccccc3c2)cc1	none
CCC1C(=O)CC(c2ccco2)NC1c1ccco1 (stereo not drawn)	none
CN(CCCC[C@H](CNCc1ccc(-c2ccccc2)cc1)N1C[C@H](c2ccccc2)N(CCc2ccc(Cl)c(Cl)c2)C(=O)C1=O)Cc1ccc(-c2ccccc2)cc1	p47phox inh 51 (no result: RBBP9 inh, WT yeast gro inh)
C=C1c2cc(C)ccc2NC(=O)N1c1ccc(C)cc1	none
CCc1nc2c(c(=O)[nH]1)C1(CCCC1)Cc1ccccc1-2	none
COc1cccc(Nc2nc(-c3ccc(O)cc3)cs2)c1	none
COC(=O)c1cc(C(=O)c2ccc(Cl)cc2)n2c(=O)/c(=C\N(C)C)sc12	EBV gp42 block 62
O=c1cc2c(nn1Cc1ccc(Cl)cc1Cl)-c1ccccc1CC2	WT yeast gro inh 76
CCOC(=O)C1=C(O)c2ccccc2C(=O)/C1=C\c1ccc(CC)cc1	p47phox inh 56.4
COc1ccc(CCN2C(=O)NC(NS(=O)(=O)c3ccc(NC(C)=O)cc3)(C(F)(F)F)C2=O)cc1OC (stereo not drawn)	none
O=C(Nc1ccccc1)C1=C[C@H](c2ccc3c(c2)OCO3)C[C@H](OCc2ccc(CO)cc2)O1	none
CCCCc1nc2ccccc2c(NC(=O)CN(CC)CC)c1CCC	14-3-3 Bad PPI 74
CCc1nnc(NS(=O)(=O)c2ccc(N=Cc3c(C)[nH]n(-c4ccc(C)c(C)c4)c3=O)cc2)s1	WT yeast gro inh 63.3
COC(=O)NC1(C(=O)O)CCCC1	none (no result: WT yeast gro inh)
CCc1cccc(CC)c1NC(=O)CSc1nc2ccc(N3C(=O)C4C(C3=O)[C@H]3C=C[C@@H]4C3)cc2s1 (stereo partly drawn)	none
CCCCN(C(=S)SC)C1CCS(=O)(=O)C1 (stereo not drawn)	none (no result: WT yeast gro inh)
C=C1/C(=C\C=C2/CCC[C@]3(C)[C@@H]([C@H](C)CCCC(C)(C)O)CC[C@@H]23)C[C@@H](O)C[C@@H]1O	WT yeast gro inh 94.5
OC1(c2ccc(Cl)c(Cl)c2)C[n+]2ccccc2N1Cc1ccccc1 (stereo not drawn)	none (no result: WT yeast gro inh)
COC(=O)c1c(NC(=O)CN2CCC3(O)CCCCC3C2c2cc(OC)ccc2OC)sc(C)c1C (stereo not drawn)	WT yeast gro inh 74
CS(=O)(=O)Nc1nnc(SCC(=O)N(c2ccccc2)c2ccccc2)s1	none
O=C(NN1C(=O)C2CC=C(Cl)CC2C1=O)c1ccncc1 (stereo not drawn)	none
Cc1ccccc1NC(=O)Cn1nnc2c(cnn2-c2ccc(F)cc2)c1=O	eIF4E-4G inh 41[fluorescence artefact?]
CCN(CC)c1c([N+](=O)[O-])c(=O)n(CC)c2ccccc12	none (no result: WT yeast gro inh)
Cc1ccc(CSc2nc3c(c(N(C)C)n2)CCCC3)cc1	WT yeast gro inh 78
O=C(NC1CCCCC1)N1CCCc2ccccc21	none
Cc1ccc(CN2CCN(CC3CC4C=CC3C4)CC2)cc1 (stereo not drawn)	14-3-3 Bad PPI 72
O=C(N/N=C/c1c(Cl)[nH]c2ccccc12)c1ccc2c(c1)OCCO2	none (no result: WT yeast gro inh)
OCC1(CO)COC2(CCCC2)N1	p47phox inh 62!
Nc1ccccc1Nc1cc(-c2cccc(Cl)c2)nn1-c1ccccc1	WT yeast gro inh 75.0
C=C1c2cc(OC)ccc2NC(=O)N1CC	EBV gp42 block 51.7
CCOC(=O)N1C(=O)C2(CCCCC2)N(c2ccccc2Cl)C1=S	WT yeast gro inh 77.1
COc1cccc(-n2c(N)c(C#N)c3ccc([N+](=O)[O-])cc3c2=O)c1	none
COc1cc(/C=N/NC(=O)CSc2n[nH]c(=O)[nH]c2=O)cc(OC)c1O	none
COc1ccc(NC(=O)C(=O)N2N=C3CCCCC3C2(O)C(F)(F)F)cc1 (stereo not drawn)	none
COc1cccc(C(=O)N2CCN=C2SC)c1	none
COc1cc2cccc(OC)c(=O)c2c(O)c1OC	none
O=C1c2cccc3cccc(c23)C(=O)N1CCCN1CCN(c2ccc(F)cc2)CC1	WT yeast gro inh 60
CCn1c(O)c(/C=N/N=C/c2ccccc2)c2ccc(C3=NNC(=O)CC3)cc21	EBV gp42 block 60
CN(C)c1ccc(C2Nc3ccccc3C(=O)N2CCCN2CCOCC2)cc1 (stereo not drawn)	none (no result: WT yeast gro inh)
Oc1ccc(/C=C/c2nc(-c3ccccc3O)n(-c3ccccc3)n2)cc1	WT yeast gro inh 79
CN(N=Nc1ccc([N+](=O)[O-])cc1)c1ccccc1	EBV gp42 block 81.9
Cc1cc(/C(N)=N/OC(=O)c2ccc(Cl)cc2)no1	14-3-3 Bad PPI 70 (no result: WT yeast gro inh)
COc1ccc(C(=O)Nc2ccc(Cl)cc2C(=O)NCCN2CCOCC2)cc1	WT yeast gro inh 71
COC(=O)Cc1ccc(NC(=S)NCCSc2ccc(C)cc2)cc1	WT yeast gro inh 68
Cc1cc(C)c2nc(N3CCCC(C(=O)N4CCN(c5ncccn5)CC4)C3)sc2c1 (stereo not drawn)	WT yeast gro inh 67
COc1cc(CC(=O)OCC(=O)Nc2ccc(Cl)c(S(=O)(=O)N(C)C)c2)cc(OC)c1OC	p47phox inh 34 (no result: WT yeast gro inh)
CCOc1ccc(NC(=O)CC2C(=O)N(c3cccc(OC)c3)C(=O)N2CCOC)cc1 (stereo not drawn)	none (no result: WT yeast gro inh)
CCCCC1=CC2=C(c3ccco3)C(=O)C(C)(OC(=O)c3ccc(OC)cc3)C(=O)C2=CN1Cc1ccccc1 (stereo not drawn)	EBV gp42 block 52 (no result: RBBP9 inh, WT yeast gro inh)
COc1ccc(CN2CCC(CO)(Cc3ccccc3C(F)(F)F)CC2)c(F)c1	none
O=C(C1CCC(CNc2c(N3CCCCC3)c(=O)c2=O)CC1)N1CCCC1 (stereo not drawn)	none (no result: WT yeast gro inh)
Cc1ccc(OCCN2CCN(C(=O)CCC(=O)Nc3nnc(CC(C)C)s3)CC2)cc1	none (no result: WT yeast gro inh)
CC(C)c1ccc(N(CC(=O)NCc2ccc(F)cc2)C(=O)c2csnn2)cc1	none
COc1ccc(/C=N/Nc2ncnc3c2[nH]c2ccc(C)cc23)c(OC)c1OC	14-3-3 Bad PPI 87 (no result: WT yeast gro inh)
Cc1ccc(-n2[nH]c(C)c(C=Nc3ccc(S(=O)(=O)Nc4nccs4)cc3)c2=O)cc1	none
COc1ccc(C(=O)N(C)C2CCN(C)CC2)cc1S(=O)(=O)Nc1cc(Cl)ccc1Cl	none (no result: WT yeast gro inh)
C/C=C/c1ccc(OCCn2cncn2)c(OC)c1	14-3-3 Bad PPI 83.7
Cc1ccc(CSCCNS(=O)(=O)c2ccc(C)cc2)cc1	none
N=C1/C(=C\c2ccc(-c3ccc(C(=O)O)cc3)o2)C(=O)N=C2SC=C(c3ccccc3)N12	eIF4E-4G inh 65, EBV gp42 block 61, 14-3-3 Bad PPI 80 (no result: WT yeast gro inh)

Source: PubChem (several laboratories)
